Source: ChEMBL document CHEMBL1140196, “Synthesis and biological activities of some new fluorinated coumarins and 1-aza coumarins” (Eur J Med Chem, 2008)

Columns and labels:
Rattus norvegicus [1] = assay: Gastrointestinal toxicity in Wistar rat assessed as ulcerogenic effect at 10 mg/kg, po administered twice at 2 hrs interval after 4 hrs; type: organism-based; parameters: dose 10 mg/kg, route oral; conditions: in vivo
How it was run: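 Male Wistar rats fasted 36 h, then given indomethacin suspended in 1% CMC orally at 2 × 10 mg/kg, 2 h apart. Animals killed after 4 h and the stomach examined for lesions; ulcer index recorded.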

Rattus norvegicus [2] = assay: Antiinflammatory activity in Wistar rat assessed as inhibition of formalin-induced paw oedema volume at 10 mg/kg, po administered 30 mins before formalin challenge after 2 hrs relative to control; type: functional
How it was run: (§1)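 Reference arm of the formalin paw-oedema test: oral dose of 10 mg/kg, 30 min before 3.5% formalin, in groups of six Wistar rats of either sex. Paw volume read by mercury-displacement plethysmograph at 0 to 5 h. Percent inhibition versus 2% CMC vehicle controls.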

Mus musculus = assay: Analgesic activity in albino mouse assessed as inhibition of acetic acid-induced writhing at 10 mg/kg, po; type: functional
How it was run: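 Acetic acid writhing test: 0.6% acetic acid at 0.1 ml/10 g given intraperitoneally to albino mice of both sexes (18–22 g). Compounds given orally at 10 mg/kg as a suspension in 5% carboxymethyl cellulose. Indomethacin 10 mg/kg was the reference under the same conditions.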

Rattus norvegicus [3] = assay: Antiinflammatory activity in Wistar rat assessed as inhibition of formalin-induced paw oedema volume at 10 mg/kg, po administered 30 mins before formalin challenge after 3 hrs relative to control; type: functional; how it was run: as §1
Rattus norvegicus [4] = assay: Antiinflammatory activity in Wistar rat assessed as inhibition of formalin-induced paw oedema volume at 10 mg/kg, po administered 30 mins before formalin challenge after 5 hrs relative to control; type: functional; how it was run: as §1
[5] = Acute toxicity in ip dosed albino mouse after 24 hrs; type: organism-based; conditions: in vivo
How it was run: (§2)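 Groups of six albino mice (20–25 g), fasted overnight, dosed once orally or intraperitoneally at 100 to 1000 mg kg^-1 body weight. Observed for 24 h for mortality and signs of acute toxicity (altered motor activity, tremors, convulsion, sedation, lacrimation). LD50 cut-off set at the highest dose tested, 1000 mg kg^-1.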

Rattus norvegicus [6] = assay: Antiinflammatory activity in Wistar rat assessed as inhibition of formalin-induced paw oedema volume at 10 mg/kg, po administered 30 mins before formalin challenge after 4 hrs relative to control; type: functional; how it was run: as §1
[7] = Acute toxicity in po dosed albino mouse after 24 hrs; type: organism-based; conditions: in vivo; how it was run: as §2
Rattus norvegicus [8] = assay: Antiinflammatory activity in Wistar rat assessed as inhibition of formalin-induced paw oedema volume at 10 mg/kg, po administered 30 mins before formalin challenge after 1 hr relative to control; type: functional; how it was run: as §1
Bacillus [9] = assay: Antibacterial activity against […] at 25 ug/mL after 48 hrs by cup-plate method; type: functional; conditions: for zone of inhibition at 25 µg/mL: read-out: IZ
Aspergillus niger [10] = assay: Antifungal activity against Aspergillus niger at 100 ug/mL after 48 hrs by cup-plate method; type: functional
Aspergillus niger [11] = assay: Antifungal activity against Aspergillus niger at 25 ug/mL after 48 hrs by cup-plate method; type: functional; conditions: for zone of inhibition at 25 µg/mL: read-out: IZ
Macrophomina phaseolina [12] = assay: Antifungal activity against Rhizoctonia bataticola at 50 ug/mL after 48 hrs by cup-plate method; type: functional
Macrophomina phaseolina [13] = assay: Antifungal activity against Rhizoctonia bataticola at 25 ug/mL after 48 hrs by cup-plate method; type: functional
Bacillus [14] = assay: Antibacterial activity against […] at 100 ug/mL after 48 hrs by cup-plate method; type: functional
Rattus norvegicus [15] = assay: Antiinflammatory activity in Wistar rat assessed as inhibition of formalin-induced paw oedema volume at 100 mg/kg, po administered 30 mins before formalin challenge after 4 hrs relative to control; type: functional
How it was run: (§3)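 Oral dosing at 100 mg/kg as a 2% CMC suspension, 30 min before injecting 3.5% formalin into the paw. Groups of six Wistar rats of either sex. Paw volume read by mercury-displacement plethysmograph at 0 h (right after formalin) and at 1, 2, 3, 4 and 5 h. Percent inhibition versus plain 2% CMC controls; SEM reported.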

Bacillus [16] = assay: Antibacterial activity against […] at 50 ug/mL after 48 hrs by cup-plate method; type: functional
Escherichia coli [17] = assay: Antibacterial activity against Escherichia coli at 100 ug/mL after 48 hrs by cup-plate method; type: functional
Rattus norvegicus [18] = assay: Gastrointestinal toxicity in Wistar rat assessed as ulcerogenic effect at 400 mg/kg, po administered twice at 2 hrs interval after 4 hrs; type: organism-based; parameters: dose 400 mg/kg, route oral; conditions: in vivo
How it was run: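 Male Wistar rats fasted 36 h, then given 400 mg/kg orally twice, 2 h apart. Animals killed 4 h later and the stomach examined for lesions; ulcer index recorded.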

Rattus norvegicus [19] = assay: Antiinflammatory activity in Wistar rat assessed as inhibition of formalin-induced paw oedema volume at 100 mg/kg, po administered 30 mins before formalin challenge after 1 hr relative to control; type: functional; how it was run: as §3
Escherichia coli [20] = assay: Antibacterial activity against Escherichia coli at 50 ug/mL after 48 hrs by cup-plate method; type: functional
Aspergillus niger [21] = assay: Antifungal activity against Aspergillus niger at 50 ug/mL after 48 hrs by cup-plate method; type: functional
Macrophomina phaseolina [22] = assay: Antifungal activity against Rhizoctonia bataticola at 100 ug/mL after 48 hrs by cup-plate method; type: functional
Rattus norvegicus [23] = assay: Antiinflammatory activity in Wistar rat assessed as inhibition of formalin-induced paw oedema volume at 100 mg/kg, po administered 30 mins before formalin challenge after 3 hrs relative to control; type: functional; how it was run: as §3
Rattus norvegicus [24] = assay: Antiinflammatory activity in Wistar rat assessed as inhibition of formalin-induced paw oedema volume at 100 mg/kg, po administered 30 mins before formalin challenge after 2 hrs relative to control; type: functional; how it was run: as §3
Rattus norvegicus [25] = assay: Antiinflammatory activity in Wistar rat assessed as inhibition of formalin-induced paw oedema volume at 100 mg/kg, po administered 30 mins before formalin challenge after 5 hrs relative to control; type: functional; how it was run: as §3
Escherichia coli [26] = assay: Antibacterial activity against Escherichia coli at 25 ug/mL after 48 hrs by cup-plate method; type: functional; conditions: for zone of inhibition at 25 µg/mL: read-out: IZ

Row | Structure (SMILES) | inhibition in vivo at 10 mg/kg (Mus musculus) [%] | LD50 at 24 h [5] [mg/kg] | LD50 at 24 h [7] [mg/kg] | inhibition at 25 µg/mL (Bacillus [9]) [%] | zone of inhibition at 25 µg/mL (Bacillus [9]) [mm] | inhibition at 100 µg/mL (Aspergillus niger [10]) [%] | inhibition at 25 µg/mL (Aspergillus niger [11]) [%] | zone of inhibition at 25 µg/mL (Aspergillus niger [11]) [mm] | inhibition at 50 µg/mL (Macrophomina phaseolina [12]) [%] | inhibition at 25 µg/mL (Macrophomina phaseolina [13]) [%] | inhibition at 100 µg/mL (Bacillus [14]) [%] | inhibition in vivo at 100 mg/kg (Rattus norvegicus [15]) [%] | inhibition at 50 µg/mL (Bacillus [16]) [%] | inhibition at 100 µg/mL (Escherichia coli [17]) [%] | UI (Rattus norvegicus [18]) | inhibition in vivo at 100 mg/kg (Rattus norvegicus [19]) [%] | inhibition at 50 µg/mL (Escherichia coli [20]) [%] | inhibition at 50 µg/mL (Aspergillus niger [21]) [%] | inhibition at 100 µg/mL (Macrophomina phaseolina [22]) [%] | inhibition in vivo at 100 mg/kg (Rattus norvegicus [23]) [%] | also measured
1 | COc1ccc2c(c1)c(CC(=O)O)c(C)n2C(=O)c1ccc(Cl)cc1 [INDOMETHACIN] | 46.2 | 15 | 25 | – | – | – | – | – | – | – | – | – | – | – | – | – | – | – | – | – | UI (Rattus norvegicus [1]): 185.14; inhibition in vivo at 10 mg/kg (Rattus norvegicus [2]): 43%; inhibition in vivo at 10 mg/kg (Rattus norvegicus [3]): 75%; inhibition in vivo at 10 mg/kg (Rattus norvegicus [4]): 85%; inhibition in vivo at 10 mg/kg (Rattus norvegicus [6]): 76%; inhibition in vivo at 10 mg/kg (Rattus norvegicus [8]): 35%
2 | O=c1cc(CNc2ccc(F)cc2)c2cc(Cl)ccc2[nH]1 | 7.99 | > 700 | > 1000 | 22 | 52 | 77 | 35 | 70 | 56 | 44 | 76 | 59 | 41 | 70 | 58.57 | 9 | 50 | 47 | 75 | 46 | inhibition in vivo at 100 mg/kg (Rattus norvegicus [24]): 12%; inhibition in vivo at 100 mg/kg (Rattus norvegicus [25]): 77%; inhibition at 25 µg/mL (Escherichia coli [26]): 26%; zone of inhibition at 25 µg/mL (Escherichia coli [26]): 60 mm
3 | O=c1cc(COc2ccc(F)cc2)c2cc(Cl)ccc2[nH]1 | 26.9 | > 800 | > 1000 | 28 | 60 | 75 | 29 | 62 | 68 | 50 | 80 | 71 | 51 | 81 | 71.42 | 39 | 62 | 44 | 84 | 57 | inhibition in vivo at 100 mg/kg (Rattus norvegicus [24]): 28%; inhibition in vivo at 100 mg/kg (Rattus norvegicus [25]): 80%; inhibition at 25 µg/mL (Escherichia coli [26]): 45%; zone of inhibition at 25 µg/mL (Escherichia coli [26]): 88 mm
